Experimental data reported in ChEMBL document CHEMBL3272089, “Synthesis and antitumor activity of dihydro-5-azacytidine, a hydrolytically stable analogue of 5-azacytidine” (J Med Chem, 1977).
Calls of active or inactive are those of the source. No cut-off for these calls is given here.

Assays:
L1210 [1] = experiment: Antitumor activity against mouse L1210 cells allografted in ip dosed mouse assessed as dose required for minimal activity administered qd on day 1 post tumor implantation; assay type: functional; conditions: 24 h, read-out: MED
In short: (§1)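 Tumour cells were implanted ip (intracerebrally for IC-L1210), with the compound given in 0.9% saline ip, or orally to nonfasting mice in PO-L1210. Dose–response series each halved the preceding dose, expressed as mg/kg per injection. Activity was read as % increase in life-span (% ILS) over untreated controls, and from this the minimum, optimal and maximum active doses were taken.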

L1210 [2] = experiment: Antitumor activity against mouse L1210 cells allografted in ip dosed mouse assessed as change in body weight at optimal dose administered qd on day 1 post tumor implantation measured on day 5 relative to control; assay type: functional
In short: (§2)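 Mice bearing tumour cells implanted ip (intracerebrally in the IC-L1210 system) got compound in 0.9% saline ip on the stated schedule, or orally to nonfasting animals in the PO-L1210 system. Day-1 dosing, per day, or every 6 h counted from implantation. The value is the difference in average body weight change (g) on day 5 between the optimal-dose group (T) and controls (C).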

[3] = Drug degradation in lactated Ringer's solution at 25 degC after 4.7 hrs; assay type: physicochemical; conditions: read-out: Drug degradation
L1210 [4] = experiment: Antitumor activity against mouse L1210 cells allografted in ip dosed mouse assessed as dose required for maximal activity administered qd from day 1 to day 9 post tumor implantation; assay type: functional; in short: as §1
L1210 [5] = experiment: Cytotoxicity against mouse L1210 cells assessed as cessation of growth in presence of cytidine; assay type: functional, cell-based
[6] = Therapeutic index, ratio of toxicity in ip dosed mouse allografted with mouse L1210 cells assessed as optimal dose required for maximum increase in life span to antitumor activity against mouse L1210 cells allografted in ip dosed mouse assessed as lowest dose required for 40% increase in life span; assay type: organism-based; conditions: in vivo, read-out: TI
In short: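 Mice tumored ip with L1210 and treated ip on days 1-9 (QD1-9) with drug in 0.9% saline, using serial twofold dose dilutions. Survival gain over untreated controls was expressed as % ILS. Dose-response relationships came from five QD1-9 experiments. TI = optimal dose for maximum % ILS ÷ lowest dose giving 40% ILS.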

P388 = experiment: Antitumor activity against mouse P388 cells allografted in ip dosed mouse assessed as increase in life span at optimal dose administered qd from day 1 to day 9 post tumor implantation relative to control; assay type: functional
B16 = experiment: Antitumor activity against mouse B16 cells allografted in ip dosed mouse assessed as dose required for minimal activity administered qd from day 1 to day 9 post tumor implantation; assay type: functional; conditions: read-out: MED; in short: as §1
L1210 [7] = experiment: Antitumor activity against mouse L1210 cells allografted in po dosed mouse assessed as increase in life span at optimal dose administered qd from day 1 to day 9 post tumor implantation relative to control; assay type: functional
In short: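 Mice bearing ip-implanted L1210 were dosed orally, nonfasting, with compound in 0.9% saline. Dose-response in twofold steps, mg/kg per dose. % ILS relative to untreated controls at the optimal dose. Weight change (test minus control) on day 5.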

L1210 [8] = experiment: Antitumor activity against mouse L1210 cells allografted in ip dosed mouse assessed as increase in life span at optimal dose administered qd from day 1 to day 9 post intracerebral tumor implantation relative to control; assay type: functional
In short: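 L1210 cells implanted intracerebrally in mice. Drug given ip in 0.9% saline, dose-response in twofold dose steps (mg/kg per injection). Antitumor effect as % increase in life-span over untreated controls at the optimal dose. Test minus control body-weight change recorded on day 5.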

L1210 [9] = experiment: Antitumor activity against mouse L1210 cells allografted in po dosed mouse assessed as dose required for maximal activity administered qd from day 1 to day 9 post tumor implantation; assay type: functional; in short: as §1
Mus musculus [10] = experiment: Toxicity in ip dosed mouse allografted with mouse L1210 cells assessed as dose required for optimal activity administered every 6 hrs on day 1, 5 and 9 post tumor implantation; assay type: organism-based; conditions: in vivo; in short: as §1
L1210 [11] = experiment: Cytotoxicity against mouse L1210 cells assessed as cessation of growth; assay type: functional, cell-based
[12] = Drug degradation in 1 N ammonium hydroxide solution assessed as l-beta-D-Ribofuranosyl-3-guanylurea level; assay type: physicochemical
L1210 [13] = experiment: Antitumor activity against 5-azacytidine-resistant mouse L1210 cells allografted in ip dosed mouse assessed as increase in life span at optimal dose administered qd from day 1 to day 9 post tumor implantation relative to control; assay type: functional
In short: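 An L1210 subline resistant to 5-azacytidine (L1210/AZA) was implanted ip in mice. Drug given ip in 0.9% saline, dose-response in twofold steps, dose in mg/kg per injection. % ILS over untreated control survival at the optimal dose. Test minus control body-weight change on day 5.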

[14] = Half life of the compound at 25 degC at pH 7 by HPLC analysis; assay type: physicochemical
L1210 [15] = experiment: Antitumor activity against mouse L1210 cells allografted in ip dosed mouse assessed as dose required for minimal activity administered every 6 hrs on day 1, 5 and 9 post tumor implantation; assay type: functional; conditions: read-out: MED; in short: as §1
L1210 [16] = experiment: Antitumor activity against mouse L1210 cells allografted in ip dosed mouse assessed as dose required for maximal activity administered qd on day 1, 5 and 9 post tumor implantation; assay type: functional; in short: as §1
L1210 [17] = experiment: Antitumor activity against mouse L1210 cells allografted in ip dosed mouse assessed as increase in life span at optimal dose administered qd on day 1 post tumor implantation relative to control; assay type: functional
In short: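 L1210 leukemia cells implanted ip in mice. Drug given ip in 0.9% saline: day 1 only (QD1); days 1, 5, 9 (Q4D); every 6 h on days 1, 5, 9 (Q4D(Q6H)); or days 1-9 (QD1-9). Dose-response run in twofold steps, dose in mg/kg per injection. % ILS versus untreated controls at the optimal dose. Toxicity taken as test minus control body-weight change on day 5.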

L1210 [18] = experiment: Cytotoxicity against mouse L1210 cells assessed as cessation of growth in presence of uridine; assay type: functional, cell-based
[19] = Chemical stability in 1 N ammonium hydroxide solution at room temperature after 7 days; assay type: physicochemical; conditions: 168 h
In short: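 The compound was stored 7 days at room temperature in 1 N ammonium hydroxide, then recovered and checked as the free base.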

Mus musculus [20] = experiment: Toxicity in ip dosed mouse allografted with 5-azacytidine-resistant mouse L1210 cells assessed as dose required for optimal activity administered qd from day 1 to day 9 post tumor implantation; assay type: organism-based; conditions: in vivo; in short: as §1
L1210 [21] = experiment: Antitumor activity against 5-azacytidine-resistant mouse L1210 cells allografted in ip dosed mouse assessed as change in body weight at optimal dose administered qd from day 1 to day 9 post tumor implantation measured on day 5 relative to control; assay type: functional; in short: as §2
[22] = Solubility of the compound in water at pH 6; assay type: physicochemical

SMILES	minimal effective dose (L1210 [1])	Activity (L1210 [2])	MAD (L1210 [4])	selectivity ratio [6]	ILS (P388)	ILS (L1210 [7])	ILS (L1210 [8])	MAD (L1210 [9])	Activity (Mus musculus [10])	ILS (L1210 [13])	minimal effective dose (L1210 [15])	MAD (L1210 [16])	ILS (L1210 [17])	also measured
Nc1ncn([C@@H]2O[C@H](CO)[C@@H](O)[C@H]2O)c(=O)n1 [AZACITIDINE]	12.5 mg/kg	-3.8 g	3.13 mg/kg	7.5	127%	24%	28%	25 mg/kg	5 mg/kg	0%	1.25 mg/kg	20 mg/kg	73%	degraded at 4.7 h [3]: 15%; Activity (L1210 [5]): inactive; minimal effective dose (B16): 1.5 mg/kg; Activity (L1210 [11]): Active; Stability [12]: Unstable; half-life [14]: 48 h; Activity (L1210 [18]): inactive
Cl.NC1=NC(=O)N([C@@H]2O[C@H](CO)[C@@H](O)[C@H]2O)CN1	300 mg/kg	-3.1 g	200 mg/kg	10	85%	50%	46%	400 mg/kg	125 mg/kg	0%	9.4 mg/kg	600 mg/kg	34%	Stability [19]: Stable; Activity (Mus musculus [20]): 25 mg/kg; Activity (L1210 [21]): 0.1 g; solubility [22]: 40 mg/mL
